We go through 18 molecules from ChEMBL document CHEMBL4480374, “Methoxy substituted 2-benzylidene-1-indanone derivatives as A1 and/or A2A AR antagonists for the potential treatment of neurological conditions” (Medchemcomm, 2019).

For experiment [1], the target named is T1, Adenosine receptor A1 (Rattus norvegicus, UniProt P25099).
T1 sequence (P25099 whole entry): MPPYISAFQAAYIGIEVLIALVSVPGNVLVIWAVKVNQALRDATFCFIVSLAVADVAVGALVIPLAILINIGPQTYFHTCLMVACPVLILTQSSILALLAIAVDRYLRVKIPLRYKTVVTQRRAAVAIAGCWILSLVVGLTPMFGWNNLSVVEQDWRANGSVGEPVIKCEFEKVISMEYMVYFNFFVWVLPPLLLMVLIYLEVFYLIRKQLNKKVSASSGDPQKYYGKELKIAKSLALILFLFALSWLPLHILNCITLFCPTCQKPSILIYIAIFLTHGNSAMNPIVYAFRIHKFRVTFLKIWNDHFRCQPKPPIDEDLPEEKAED
Briefly: Displacement of [3H]DPCPX from adenosine A1 receptor in rat brain membranes by radioligand competition assay. In kind it is cell membranes. (Loss of bound radioactivity is the signal in a displacement assay; it reports binding, not function.)

In experiment [2] the target is T2, Adenosine receptor A1 (Rattus norvegicus) (UniProt P25099).
T2 sequence (whole entry): T1 sequence (P25099 whole entry)
Briefly: Displacement of [3H]DPCPX from adenosine A1 receptor in rat brain membranes at 100 uM by radioligand competition assay relative to control. In kind it is cell membranes. The method in brief:
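Percentage displacement of radioligand recorded at the maximum tested concentration, 100 μM. Nonspecific binding defined with 100 μM CPA.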

Experiment [3] deals with T3, Adenosine receptor A2a (Rattus norvegicus, UniProt P30543). Briefly: Displacement of [3H]NECA from adenosine A2A receptor in rat striatal membranes by radioligand competition assay. In kind it is cell membranes, Striatum, Membrane.
T3 sequence (P30543 whole entry): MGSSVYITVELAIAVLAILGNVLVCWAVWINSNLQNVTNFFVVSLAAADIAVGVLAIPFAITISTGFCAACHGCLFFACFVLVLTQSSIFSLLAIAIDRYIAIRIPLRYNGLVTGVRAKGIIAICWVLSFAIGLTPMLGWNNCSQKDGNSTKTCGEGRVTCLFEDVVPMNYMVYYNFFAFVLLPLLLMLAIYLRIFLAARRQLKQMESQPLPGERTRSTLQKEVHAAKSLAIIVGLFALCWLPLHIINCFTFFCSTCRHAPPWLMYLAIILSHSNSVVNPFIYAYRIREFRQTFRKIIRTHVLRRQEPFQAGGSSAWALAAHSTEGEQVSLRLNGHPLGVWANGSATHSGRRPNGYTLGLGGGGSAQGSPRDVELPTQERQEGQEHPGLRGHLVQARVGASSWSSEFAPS
Experiment [4] concerns the target Adenosine receptor A2a (Rattus norvegicus) (UniProt P30543). Briefly: Displacement of [3H]NECA from adenosine A2A receptor in rat striatal membranes at 100 uM by radioligand competition assay relative to control. The class given is cell membranes. As to conditions: Striatum, Membrane. The method in brief:
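Rat striatal membranes, [3H]NECA at 4 nM (Kd = 15.3 nM) with CPA added to minimise A1 binding. Percentage radioligand displacement recorded at the highest tested concentration, 100 μM. Nonspecific binding defined with 100 μM CPA.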

Experiment [5] has as its target T1, Adenosine receptor A1. Briefly: Antagonist activity at rat adenosine A1 receptor.
Experiment [6] deals with T3, Adenosine receptor A2a. Briefly: Antagonist activity at rat adenosine A2A receptor. The gist of the method:
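Competition binding at A2A in rat striatal membranes with [3H]NECA (4 nM; Kd = 15.3 nM), with CPA present to limit [3H]NECA binding to A1. Nonspecific binding defined with 100 μM CPA (final). Ki derived from IC50 of sigmoidal dose-response curves of specific binding vs log concentration. Triplicate incubations, mean ± SEM.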

The species entered for another experiment is Rattus norvegicus. The experiment in a line: Selectivity index, ratio of Ki for adenosine A1 receptor in rat brain membranes to Ki for adenosine A2A receptor in rat striatal membranes. In kind it is cell membranes. The method in brief:
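Selectivity index calculated as the ratio A1 Ki / A2A Ki. […] A2A Ki measured by [3H]NECA (4 nM, with CPA) competition in rat striatal membranes. Ki values are triplicate means.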

Experiment [7] deals with T1, Adenosine receptor A1. The experiment in a line: Displacement of [3H]DPCPX from adenosine A1 receptor in rat brain membranes in presence of GTP by radioligand competition assay. The class given is cell membranes.
For experiment [8], the target named is T2, Adenosine receptor A1 (Rattus norvegicus). The experiment in a line: Selectivity index, ratio of Ki for adenosine A1 receptor in rat brain membranes in presence of GTP to Ki for adenosine A1 receptor in rat brain membranes in absence of GTP. The class given is cell membranes. The method in brief:
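Both determined by [3H]DPCPX (0.1 nM) competition in rat whole brain membranes, nonspecific binding by 10 μM unlabelled DPCPX. A shift of about 1 is taken as antagonism.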

Sequence of Adenosine receptor A2a (Rattus norvegicus) (P30543 whole entry): as above

As usually defined, the Ki is the equilibrium dissociation constant of an inhibitor or competing ligand from its target. The term inhibition denotes the relative decrease from the control value, in per cent. A lower inhibition goes with a response near the control. With `COc1cccc2c1CCC2=O`, the Ki on Adenosine receptor A1 [1] and on Adenosine receptor A2a [3] was above 100 µM throughout. The inhibition in experiment [2] came to 78%; in [4] it was 72%.

As for `COc1cccc2c1C/C(=C\c1ccc(O)cc1)C2=O`, the Ki on Adenosine receptor A1 [1] and at Adenosine receptor A2a [3] was above 100 µM throughout. Further, the results for the inhibition in experiment [2] and in [4] were 31% and 65%, respectively.

Regarding `COc1ccc2c(c1)C/C(=C\c1ccc(N(C)C)cc1)C2=O`, the Ki on Adenosine receptor A1 [1] and at Adenosine receptor A2a [3] was above 100 µM each time. In addition, the inhibition in experiment [2] amounted to 64%; in experiment [4], 47%.

For `O=C1/C(=C/c2ccc(O)c(O)c2)Oc2c1ccc(O)c2O`, the Ki came out at 3.47 µM at Adenosine receptor A1 [5] and 9.35 µM at Adenosine receptor A2a [6].

As for `O=C1/C(=C/c2ccc(O)c(O)c2)Cc2cc3c(cc21)OCO3`, the Ki at Adenosine receptor A1 [1] is above 100 µM; at Adenosine receptor A2a [3] it was 1.07 µM. The inhibition in [2] was 70%.

As for `COc1cccc2c1C/C(=C\c1ccc(N(C)C)cc1)C2=O`, the Ki on Adenosine receptor A1 [1] and at Adenosine receptor A2a [3] was above 100 µM in each case. Further, the inhibition stood at 52% in experiment [2] and 23% in [4].

For the molecule `O=C1/C(=C/c2ccc(O)cc2)Oc2cc(O)ccc21`, at Adenosine receptor A2a [6], the Ki is above 100 µM.

In the case of `O=C1/C(=C/c2ccc(O)c(O)c2)Cc2c(O)cccc21`, the Ki at Adenosine receptor A1 [1] was 0.435 µM; at Adenosine receptor A2a [3], 0.903 µM; at Adenosine receptor A1 [7], 0.339 µM. Also, the Ratio Ki in the experiment filed under Rattus norvegicus stood at 0.5; in experiment [8], 0.9.

On to `COc1cccc2c1C/C(=C\c1ccc(O)c(O)c1)C2=O`, for which the Ki at Adenosine receptor A1 [1] came out at 0.042 µM; on Adenosine receptor A2a [3] it was 0.078 µM. In the experiment listed under Rattus norvegicus, the Ratio Ki is 0.5.

Take `COc1cc(OC)c(OC)cc1/C=C1\Cc2c(OC)cccc2C1=O`: the Ki at Adenosine receptor A1 [1] and on Adenosine receptor A2a [3] was above 100 µM in each case. Moreover, the inhibition in experiment [2] was 46%; in [4], 29%.

As for `COc1cc2c(cc1OC)C(=O)/C(=C/c1ccc(O)c(O)c1)C2`, the Ki on Adenosine receptor A1 [1] came out at 4.29 µM; on Adenosine receptor A2a [3], 18 µM. The Ratio Ki in the experiment listed under Rattus norvegicus was found to be 0.2.

The molecule `OC[C@H]1O[C@@H](n2cnc3c(NC4CCCC4)ncnc32)[C@H](O)[C@@H]1O` [N6-CYCLOPENTYLADENOSINE] displayed a Ki at Adenosine receptor A2a [3] of 0.163 µM.

As to `COc1cccc2c1C/C(=C\c1ccccc1)C2=O`, the Ki was 1.65 µM on Adenosine receptor A1 [1] and above 100 µM on Adenosine receptor A2a [3]. For the same molecule, the inhibition in experiment [4] was 62%.

With `COc1cccc2c1C/C(=C\c1cccc(O)c1)C2=O`, the figures for the Ki at Adenosine receptor A1 [1], on Adenosine receptor A2a [3] and on Adenosine receptor A1 [7] were 0.041 µM, 0.097 µM and 0.06 µM, respectively. Further, the Ratio Ki in the experiment filed under Rattus norvegicus was determined as 0.4; in experiment [8] it was 1.46.

Consider `CN(C)c1ccc(/C=C2\Cc3ccccc3C2=O)cc1`, for which the Ki at Adenosine receptor A1 [1] and at Adenosine receptor A2a [3] was above 100 µM throughout. Also, the figures for the inhibition in [2] and in [4] were 51% and 65%, respectively.

Regarding `COc1ccc2c(c1)C/C(=C\c1ccccc1)C2=O`, the Ki at Adenosine receptor A1 [1] and at Adenosine receptor A2a [3] was above 100 µM throughout. For the same molecule, the inhibition was 42% in experiment [2] and 82% in experiment [4].

With `O=C1/C(=C/c2cccc(O)c2)CCc2c(O)cccc21`, the Ki turned out to be 1.62 µM on Adenosine receptor A1 [1] and 5.46 µM on Adenosine receptor A2a [3].

Take `COc1ccc2c(c1)C/C(=C\c1ccc(O)c(O)c1)C2=O`: the Ki came to 3.28 µM at Adenosine receptor A1 [1] and 6.32 µM at Adenosine receptor A2a [3]. Further, the Ratio Ki in the experiment listed under Rattus norvegicus was found to be 0.5.
